Laboratory results as given in PubChem BioAssay.
Calls of active or inactive are those of the source.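 How the source made its calls, unless noted: active means inhibition at or above 50% at 10 µM; inactive means inhibition below 50%.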

Experiments:
[1] = inhibitors of TNFa-induced NFkB p65 translocation, primary screen, imaging, HUVEC, MLSMR starter and 10KST1 sets (AID 438;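 active means inhibition above 20% together with a positive visual image hit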;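 further: compound added about 3h40 before a 20 min TNFalpha stimulation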;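 on inhibition: signal is the nuclear over cytoplasmic p65 intensity ratio per well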); details: HUVEC TNFa-induced p65 nuclear translocation; cell count: measured here: nuclei count (cytotoxicity indicator), at 2.08 µM; inhibition: at 2 µM, stronger effect = higher value, 0% TNFa-plus-vehicle, 100% no-TNFa wells
[2] = inhibitors of mutant huntingtin aggregation, primary screen, imaging, exon1htt(103Q)mCFP cells, high-content imaging (AID 483;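 active means visual image review flags a hit and inhibition of aggregation exceeds 20%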;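 further: compound exposure lasted 3 days before fixation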;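 on nuclei count: percent of the per-plate median nuclei count of sample wells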); details: exon1htt(103Q)mCFP cell line, aggregate imaging, at 2 µM; inhibition of aggregation: stronger effect = higher value; nuclei count: measured here: cell count, toxicity
[3] = inhibitors of E-selectin induction by TNFa, primary screen, imaging, HUVEC, immunofluorescence, MLSMR starter and 10KST1 sets (AID 487;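 active means visually confirmed hit in the image check and inhibition above 20%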;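 on inhibition: signal is fraction of cell area covered by stained E-selectin grains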;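 on nuclei count: 100% = median nuclei count of all wells on the same plate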); details: HUVEC TNFalpha-induced E-selectin immunofluorescence imaging, at 2 µM; inhibition: stronger effect = higher value; nuclei count: measured here: cell number, toxicity
[4] = target: Voltage-gated potassium channel subunit beta-2 (Rattus norvegicus) (UniProt P62483); assay: KvBeta enzyme negative modulators, primary screen, biochemical, NADPH fluorescence (AID 622;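 active means fluorescence slope higher than the sample average by over 3 SD, cut at about -0.22 in these data, passing the limit was not always enough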;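 further: slope of raw intensity against log time taken from 70 to 1610 s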); details: recombinant KvBeta, 4-cyanobenzaldehyde reduction, at 10 µM, stronger effect = higher value
[5] = target: Voltage-gated potassium channel subunit beta-2 (Rattus norvegicus) (UniProt P62483); assay: KvBeta positive modulators, primary screen, biochemical, NADPH fluorescence (AID 623;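 active means NADPH fluorescence slope more negative than the mean of all samples by about 3 SD, 99.7% confidence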;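 further: fluorescence intensity change per second fitted from 20 to 320 s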); details: Recombinant KvBeta, NADPH fluorescence decrease slope, 10 min; at 10 µM; stronger effect = lower value
[6] = target: Alpha-2C adrenergic receptor (Homo sapiens) (UniProt P18825); assay: modulators of alpha2C/GIRK thallium flux, primary screen, cell-based, HEK293 alpha2C/GIRK1/2 (AID 624;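 active means fluorescence slope after compound addition differing from the mean of all screened samples at 99.7% confidence, in either direction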;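 further: slope of fluorescence ratio to pre-addition baseline per second over 15 to 24 s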); details: thallium flux BTC fluorescence, at 10 µM, actives lie on both sides
[7] = inhibitors of larval lipid processing in zebrafish, primary screen, whole organism, PED6 fluorescence, gall bladder and intestine (AID 686;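 active means a full or partial loss of lipid-probe fluorescence in the fish gall bladder, intestine or both, judged by eye; inactive means no fluorescence loss, or compound toxic to the fish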;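 further: larvae 5 to 7 days old with five fish per well; signal comes from phospholipase A2 cleavage of quenched PED6 carried via bile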); details: Zebrafish larvae PED6 lipid processing, fluorescence scoring; screened at 20 µM (by protocol)
Method in brief: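 Incubation: overnight exposure of larvae to compound plus PED6 / Test system: live zebrafish larvae aged 5-7 days, whole organism / Amount: 5 larvae per well / Read-out basis: visual per-well fluorescence inhibition score / Signal: visual fluorescence microscopy scoring of gall bladder, gut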

[8] = inhibitors of Sendai virus-induced IRF3 signaling, primary screen, TLR/RLR signaling modifier project, cell-based, Sendai virus stimulus, luciferase, 10K MLSCN set (AID 602276); details: HEK293 RL24 IRF3 luciferase reporter, at 10 µM, stronger effect = higher value;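 further: firefly luciferase from ISG56 promoter only with Renilla not read in this screen; 0% = Sendai virus plus DMSO and 100% = medium plus DMSO without virus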
[9] = inhibitors of poly I:C-induced TLR3 signaling, primary screen, cell-based, poly I:C stimulus, luciferase, 10K MLSCN set (AID 602277;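 active means inhibition of the reporter signal at or above 50%; inactive means inhibition below 50%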); details: HEK293-TLR3 RL24 IRF3 luciferase reporter, at 10 µM, stronger effect = higher value

Voltage-gated potassium channel subunit beta-2 (Rattus norvegicus), sequence (P62483 whole entry, looked up): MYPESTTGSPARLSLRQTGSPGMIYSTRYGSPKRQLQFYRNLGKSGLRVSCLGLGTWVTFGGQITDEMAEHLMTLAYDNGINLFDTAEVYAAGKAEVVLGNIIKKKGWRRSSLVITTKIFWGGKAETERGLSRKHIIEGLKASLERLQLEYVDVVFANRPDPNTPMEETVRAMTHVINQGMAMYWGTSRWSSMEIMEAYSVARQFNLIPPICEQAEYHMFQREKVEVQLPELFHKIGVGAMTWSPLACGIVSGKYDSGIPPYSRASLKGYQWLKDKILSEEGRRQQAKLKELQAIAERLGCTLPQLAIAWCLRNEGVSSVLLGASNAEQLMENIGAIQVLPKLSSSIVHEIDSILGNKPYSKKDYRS
Alpha-2C adrenergic receptor (Homo sapiens), sequence (P18825 whole entry, looked up): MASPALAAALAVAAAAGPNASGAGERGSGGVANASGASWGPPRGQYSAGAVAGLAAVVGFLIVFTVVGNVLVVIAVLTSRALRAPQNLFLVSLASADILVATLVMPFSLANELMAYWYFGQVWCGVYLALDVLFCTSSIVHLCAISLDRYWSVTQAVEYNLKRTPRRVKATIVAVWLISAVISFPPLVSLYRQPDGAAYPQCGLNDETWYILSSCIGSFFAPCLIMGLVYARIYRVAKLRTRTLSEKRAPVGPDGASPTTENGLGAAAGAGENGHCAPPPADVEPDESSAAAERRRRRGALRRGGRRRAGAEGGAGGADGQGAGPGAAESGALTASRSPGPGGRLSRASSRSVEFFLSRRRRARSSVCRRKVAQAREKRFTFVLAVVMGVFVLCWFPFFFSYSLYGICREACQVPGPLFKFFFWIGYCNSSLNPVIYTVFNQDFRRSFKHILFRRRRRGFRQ

| SMILES | cell count [1] | inhibition [1] | inhibition of aggregation [2] | nuclei count [2] [%] | inhibition [3] | nuclei count [3] [%] | fluorescence slope [4] | NADPH fluorescence slope [5] | slope [6] | outcome [7] | inhibition [8] | inhibition [9] |
| --- | --- | --- | --- | --- | --- | --- | --- | --- | --- | --- | --- | --- |
| Cc1nc(C)n(C(C)CC(=O)O)n1 (centres undefined) | 635 | 0.7% (inactive) | 53.1% (active) | 90.8 | -147% (inactive) | 115 | -0.386 (inactive) | -4.4e-05 (inactive) | 0.00496 (inactive) | inactive | 5.03% (inactive) | 7.13% (inactive) |
| COc1ccc(COC(=O)c2n[nH]c3ccccc23)cc1F | 380 | 3.9% (inactive) | -16% (inactive) | 125 | -1.8% (inactive) | 107 | -0.444 (inactive) | -5.5e-05 (inactive) | 0.00618 (inactive) | inactive | -16.1% (inactive) | -49.8% (inactive) |
| Cc1ccc(Cn2c(SCC(N)=O)nc3c2c(=O)n(C)c(=O)n3C)cc1 | 582 | -6.2% (inactive) | 19.4% (inactive) | 88 | 29.5% (inactive) | 72.3 | -0.333 (inactive) | 1e-05 (inactive) | 0.00505 (inactive) | inactive | 0.352% (inactive) | 2.84% (inactive) |
| COc1cccc(OCc2nnc(SCC(=O)OCc3ccccc3)o2)c1 | 328 | 3.3% (inactive) | 1.6% (inactive) | 99.2 | -31.4% (inactive) | 108 | -0.267 (inactive) | -4.9e-06 (inactive) | 0.00652 (inactive) | inactive | 10.1% (inactive) | 7.69% (inactive) |
| CCOC(=O)Cc1csc(NC(=O)c2cccc(OC)c2)n1 | 395 | 5.8% (inactive) | -28.7% (inactive) | 97 | -15.2% (inactive) | 113 | -0.459 (inactive) | -3.2e-05 (inactive) | 0.00478 (inactive) | inactive | 4.13% (inactive) | -6.24% (inactive) |
| COc1ccccc1N1CCN(C(=O)C2CCN(S(=O)(=O)c3ccc(F)cc3)CC2)CC1 | 676 | 11.9% (inactive) | 6.6% (inactive) | 108 | -23.6% (inactive) | 96.3 | -0.415 (inactive) | -2.3e-05 (inactive) | 0.00451 (inactive) | inactive | -6.92% (inactive) | -9.69% (inactive) |
| Cc1cc(C(=O)N2CCCc3ccccc32)no1 | 312 | -4.5% (inactive) | 13% (inactive) | 77.3 | -10.5% (inactive) | 89.2 | -0.39 (inactive) | -4.1e-06 (inactive) | 0.00507 (inactive) | inactive | -8.74% (inactive) | -14.5% (inactive) |
| CCOC(=O)Cn1nnnc1CN(Cc1ccc(OC)cc1)Cc1cc2cc(C)ccc2[nH]c1=O | 623 | -4.9% (inactive) | -27% (inactive) | 112 | 62.8% (inactive) | 135 | -0.384 (inactive) | 6.1e-07 (inactive) | 0.00608 (inactive) | inactive | -4.16% (inactive) | -1.51% (inactive) |
| COc1ccc(OC)c(NC(=O)CSc2nnc(-c3ccco3)n2-c2ccccc2)c1 | 552 | 10.2% (inactive) | 9.3% (inactive) | 104 | -59.6% (inactive) | 98.9 | -0.466 (inactive) | -3.5e-05 (inactive) | 0.00516 (inactive) | inactive | 12.9% (inactive) | 12.9% (inactive) |
| CN(C)c1ccc(NC(=O)Nc2cccc(Cl)c2)cc1 | 387 | 2.3% (inactive) | 1.1% (inactive) | 106 | -10% (inactive) | 109 | -0.436 (inactive) | -3.6e-05 (inactive) | 0.00643 (inactive) | inactive | -43.6% (inactive) | -104% (inactive) |
| COc1ccc(NC(=O)Nc2ccc(N3CCCC3=O)cc2)cc1OC | 462 | 4% (inactive) | -6.3% (inactive) | 102 | -4.9% (inactive) | 120 | -0.368 (inactive) | -3.2e-05 (inactive) | 0.0047 (inactive) | inactive | 4.01% (inactive) | -16.1% (inactive) |
| COc1ccc(Cl)c(N2CCN(CCCNC(=O)Nc3ccc(C)cc3)CC2)c1 | 320 | 2.4% (inactive) | -10.7% (inactive) | 98.8 | 16% (inactive) | 108 | -0.479 (inactive) | -5.7e-05 (inactive) | 0.0037 (inactive) | inactive | 2.1% (inactive) | -5.24% (inactive) |
| CCOC(=O)c1c(C)oc2ccc(NS(=O)(=O)c3ccc4c5c(cccc35)C(=O)N4)cc12 | 429 | 6.5% (inactive) | -5.8% (inactive) | 99 | -185% (inactive) | 114 | -0.223 (inactive) | -1.1e-05 (inactive) | 0.00563 (inactive) | inactive | 21.2% (inactive) | 2.01% (inactive) |
| Cc1nnc(SCc2nnc(-c3ccccc3Br)o2)n1-c1ccccc1 | 730 | 14.5% (inactive) | 38.5% (inactive) | 87.5 | -59.5% (inactive) | 93.8 | -0.455 (inactive) | -4e-05 (inactive) | 0.00597 (inactive) | inactive | 6.33% (inactive) | 8.93% (inactive) |
| CCN(CC)S(=O)(=O)c1cccc(-c2nnc(SCCOc3ccccc3C)o2)c1 | 356 | 0.4% (inactive) | -13.5% (inactive) | 95.4 | 3.8% (inactive) | 114 | -0.458 (inactive) | -8e-05 (inactive) | 0.00732 (inactive) | inactive | 9.64% (inactive) | -24.4% (inactive) |
| Cn1c(=O)c2c(nc(N3CCN(c4ccccc4)CC3)n2CCCc2ccccc2)n(C)c1=O | 702 | 1.4% (inactive) | -15.2% (inactive) | 99.1 | 20.4% (inactive) | 96.5 | -0.339 (inactive) | -3.2e-05 (inactive) | 0.00552 (inactive) | inactive | 10.7% (inactive) | -10.5% (inactive) |
| CC(=O)Nc1c(O)n(C)c2ccccc12 | 638 | -24.1% (inactive) | 4.1% (inactive) | 104 | 25.2% (inactive) | 100 | -0.445 (inactive) | 3.6e-05 (inactive) | 0.00514 (inactive) | inactive | -8.37% (inactive) | 2.01% (inactive) |
| CCOc1nc(-c2ccccc2O)nc2ccccc12 | 716 | -3.1% (inactive) | -11.6% (inactive) | 104 | -148% (inactive) | 116 | -0.437 (inactive) | -2.5e-05 (inactive) | 0.00628 (inactive) | inactive | 6.19% (inactive) | 9.49% (inactive) |
| Cn1c(=O)[nH]c(=O)c2c1nc(Br)n2CCCSc1nc2ccccc2o1 | 588 | -2.9% (inactive) | -18.5% (inactive) | 112 | -8.4% (inactive) | 100 | -0.352 (inactive) | -6.5e-05 (inactive) | 0.00502 (inactive) | inactive | 17.2% (inactive) | 9.4% (inactive) |
| c1cc2c(cc1C1CCCN1)OCCCO2 (centres undefined) | 411 | -7.9% (inactive) | -16.6% (inactive) | 116 | -44% (inactive) | 116 | -0.418 (inactive) | 1.8e-05 (inactive) | 0.00434 (inactive) | inactive | -9.84% (inactive) | -8.78% (inactive) |
| COc1cc(C(=O)OCc2cc3ccccc3[nH]c2=O)cc(OC)c1OC | 833 | -3.9% (inactive) | -3.9% (inactive) | 99.3 | -38.9% (inactive) | 102 | -0.356 (inactive) | -4.1e-05 (inactive) | 0.00585 (inactive) | inactive | 17.4% (inactive) | 18.2% (inactive) |
| CCOC(=O)N1CCN(C(=O)c2cnn(-c3ccccc3)c2NC(=O)c2ccccc2F)CC1 | 397 | 12.1% (inactive) | 1.7% (inactive) | 117 | -69.8% (inactive) | 106 | -0.34 (inactive) | -3.7e-05 (inactive) | 0.00614 (inactive) | inactive | 16% (inactive) | 17.2% (inactive) |
| COc1ccc(S(=O)(=O)NCCCN2CCOCC2)c2ccccc12 | 674 | -3.5% (inactive) | -7.8% (inactive) | 102 | -82.6% (inactive) | 100 | -0.356 (inactive) | -3.4e-05 (inactive) | 0.00569 (inactive) | inactive | 14.4% (inactive) | 19.6% (inactive) |
| CC(=O)Nc1ccc(Cc2ccncc2)cc1 | 528 | -7.4% (inactive) | 14.9% (inactive) | 93.3 | -40.3% (inactive) | 115 | -0.39 (inactive) | -4.8e-05 (inactive) | 0.00486 (inactive) | inactive | 6.14% (inactive) | 4.37% (inactive) |
| COC(=O)c1[nH]c2ccc(C)cc2c1NC(=O)CN1CCCC(C)(C)C1 | 422 | 7.3% (inactive) | -2.1% (inactive) | 101 | -330% (inactive) | 107 | -0.37 (inactive) | -2.6e-05 (inactive) | 0.00452 (inactive) | inactive | 8.28% (inactive) | 18% (inactive) |
| Cc1ccc(CN2C(=O)CCC2C(=O)NCCCN2CCCC(C)C2)cc1 (centres undefined) | 436 | 6.9% (inactive) | -3.9% (inactive) | 106 | -43.5% (inactive) | 129 | -0.434 (inactive) | -2.5e-05 (inactive) | 0.0056 (inactive) | inactive | -5.02% (inactive) | 4.05% (inactive) |
| COc1ccc(OCCOC(=O)c2cccc(-n3cnnn3)c2)cc1 | 289 | 4.4% (inactive) | 8.2% (inactive) | 92.8 | -5.5% (inactive) | 112 | -0.462 (inactive) | -4.8e-05 (inactive) | 0.00521 (inactive) | inactive | -2.23% (inactive) | -15.7% (inactive) |
